The target in experiment [1] is Cannabinoid receptor 2 (Homo sapiens) (UniProt P34972). Description: Intrinsic activity at CB2 receptor in human HL60 cells assessed as upregulation of phosphorylated ERK1/2 expression at 50 nM after 15 mins by Western blotting analysis relative to control. Conditions: HL-60. Format: cell-based. An outline of the steps:
(§1)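 HL-60 human promyelocytic leukaemia cells were treated for 15 min with compounds in culture medium with 1% DMSO. Cells were pelleted, washed in PBS and lysed at 4 °C. Phospho-ERK1/2 in total extracts was detected by western blot with anti-phospho-ERK1/2 clone AW39R and chemiluminescence. Results expressed as mean percentage of vehicle (100%) ± SEM.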
A general note: Immunoblotting shows a protein as a band on a membrane.

The species entered for experiment [2] is Mus musculus. Description: Selectivity ratio of Ki for CB1 receptor in CD1 mouse cerebellum-less brain homogenate to Ki for CB2 receptor in CD1 mouse spleen homogenate. The class given is tissue-based. An outline of the steps: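 Ki measured in two assays. CB1 used male CD1 mouse brain (minus cerebellum) membranes and CB2 used spleen membranes, each with 0.5-1.0 nM [3H]-CP-55,940 for 1 h at 30 °C in TME buffer pH 7.4. IC50 converted by Cheng-Prusoff. Each Ki comes from five independent triplicate experiments, and the line is the ratio of the two Ki values.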

For experiment [3], the target named is Cannabinoid receptor 2 (Homo sapiens) (UniProt P34972). Description: Intrinsic activity at CB2 receptor in human HL60 cells assessed as upregulation of phosphorylated ERK1/2 expression at 50 nM after 15 mins by Western blotting analysis in presence of CB2 receptor antagonist AM630. Format: cell-based. Conditions: HL-60. An outline of the steps: (§2)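 HL-60 cells were pre-treated 5 min with CB2 antagonist AM630 (75 nM), then exposed 15 min to agonist in medium with 1% DMSO. Phospho-ERK1/2 in cell lysates was measured by western blot with anti-phospho-ERK1/2 clone AW39R. Controls were AM630 alone and agonist without pre-treatment. Results given as mean percentage of vehicle (100%) ± SEM.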
Cannabinoid receptor 2 (Homo sapiens), sequence (P34972 whole entry): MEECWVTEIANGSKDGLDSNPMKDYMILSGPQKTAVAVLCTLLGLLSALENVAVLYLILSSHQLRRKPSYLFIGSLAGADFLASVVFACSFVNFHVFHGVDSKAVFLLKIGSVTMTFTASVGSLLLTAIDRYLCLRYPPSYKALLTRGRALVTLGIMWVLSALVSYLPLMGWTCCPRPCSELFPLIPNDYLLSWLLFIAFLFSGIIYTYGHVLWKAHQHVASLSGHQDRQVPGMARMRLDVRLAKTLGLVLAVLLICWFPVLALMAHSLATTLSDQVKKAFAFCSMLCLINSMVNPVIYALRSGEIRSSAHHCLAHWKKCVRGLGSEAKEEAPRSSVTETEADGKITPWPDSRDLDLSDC

The species named for experiment [4] is Homo sapiens. Description: Selectivity ratio of Ki for CB1 receptor (unknown origin) to Ki for CB2 receptor (unknown origin).
Experiment [5] has as its target Cannabinoid receptor 2 (Homo sapiens) (UniProt P34972). Description: Intrinsic activity at CB2 receptor in human HL60 cells assessed as upregulation of phosphorylated ERK1/2 expression at 75 nM after 15 mins by Western blotting analysis relative to control. The class given is cell-based. As to conditions: HL-60. Put shortly: as §1
The target is the same in experiment [6]. Description: Intrinsic activity at CB2 receptor in human HL60 cells assessed as upregulation of phosphorylated ERK1/2 expression at 75 nM after 15 mins by Western blotting analysis in presence of CB2 receptor antagonist AM630. As to conditions: HL-60. Format: cell-based. Put shortly: as §2
In experiment [7] the target is Cannabinoid receptor 1 (Mus musculus, UniProt P47746). Description: Displacement of [3H]-CP-55,940 from CB1 receptor in CD1 mouse cerebellum-less brain homogenate after 1 hr by liquid scintillation counting analysis. The class given is tissue-based. Put shortly: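 Membranes from brain (minus cerebellum) of male CD1 mice, homogenised in ice-cold TME buffer (50 mM Tris-HCl, 1 mM EDTA, 3.0 mM MgCl2, pH 7.4), incubated with 0.5-1.0 nM [3H]-CP-55,940 for 1 h at 30 °C with fatty acid-free BSA. Non-specific binding defined with CP-55,940. Filtration, then scintillation counting. Triplicates in five independent assays; IC50 from sigmoid fit, converted to Ki by Cheng-Prusoff.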
Cannabinoid receptor 1, sequence (P47746 whole entry): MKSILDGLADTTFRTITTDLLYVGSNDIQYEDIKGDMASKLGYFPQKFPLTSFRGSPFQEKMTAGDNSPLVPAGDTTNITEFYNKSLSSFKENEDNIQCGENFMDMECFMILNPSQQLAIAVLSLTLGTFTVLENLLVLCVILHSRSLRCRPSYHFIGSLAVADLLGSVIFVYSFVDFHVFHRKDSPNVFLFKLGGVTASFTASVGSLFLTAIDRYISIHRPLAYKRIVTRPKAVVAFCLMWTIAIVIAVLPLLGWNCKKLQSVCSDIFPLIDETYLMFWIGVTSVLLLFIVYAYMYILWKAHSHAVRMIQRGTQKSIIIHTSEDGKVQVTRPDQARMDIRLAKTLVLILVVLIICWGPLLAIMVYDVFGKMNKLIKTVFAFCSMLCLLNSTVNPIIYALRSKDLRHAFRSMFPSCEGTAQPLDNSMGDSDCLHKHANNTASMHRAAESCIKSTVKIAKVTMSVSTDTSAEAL
For orientation: Loss of bound radioactivity is the signal in a displacement assay; it reports binding, not function.

Experiment [8] concerns the target Cannabinoid receptor 2 (Homo sapiens) (UniProt P34972). Description: Intrinsic activity at CB2 receptor in human HL60 cells assessed as upregulation of phosphorylated ERK1/2 expression at 5 nM after 15 mins by Western blotting analysis relative to control. The class given is cell-based. Conditions: HL-60. An outline of the steps: as §1
Experiment [9] shares this target. Description: Intrinsic activity at CB2 receptor in human HL60 cells assessed as upregulation of phosphorylated ERK1/2 expression at 5 nM after 15 mins by Western blotting analysis in presence of CB2 receptor antagonist AM630. Conditions: HL-60. Format: cell-based. Put shortly:
as §2

Experiment [10] addresses Cannabinoid receptor 2 (Mus musculus, UniProt P47936). Description: Displacement of [3H]-CP-55,940 from CB2 receptor in CD1 mouse spleen homogenate after 1 hr by liquid scintillation counting analysis. The class given is tissue-based. Put shortly: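 Male CD1 mice killed by cervical dislocation; spleen homogenised in 20 vol ice-cold TME buffer (50 mM Tris-HCl, 1 mM EDTA, 3.0 mM MgCl2, pH 7.4), spun 1086 × g then 45,000 × g. Membranes incubated with 0.5–1.0 nM [3H]CP-55,940, 1 h, 30 °C, with 5 mg/mL fatty-acid-free BSA; nonspecific binding defined with CP-55,940. Filtration stop. Triplicates, five independent assays. Sigmoid fit for IC50, then Cheng-Prusoff Ki.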

The target of experiment [11] is Cannabinoid receptor 2 (Homo sapiens) (UniProt P34972). Description: Intrinsic activity at CB2 receptor in human HL60 cells assessed as upregulation of phosphorylated ERK1/2 expression at 10 nM after 15 mins by Western blotting analysis relative to control. Conditions: HL-60. The class given is cell-based. An outline of the steps:
as §1

Experiment [12] shares this target. Description: Intrinsic activity at CB2 receptor in human HL60 cells assessed as upregulation of phosphorylated ERK1/2 expression at 10 nM after 15 mins by Western blotting analysis in presence of CB2 receptor antagonist AM630. The class given is cell-based. As to conditions: HL-60. Put shortly: as §2

The structures appear in SMILES notation. Active and inactive are the calls of the source. No cut-off for these calls is given here.

Cannabinoid receptor 2, sequence (P47936 whole entry): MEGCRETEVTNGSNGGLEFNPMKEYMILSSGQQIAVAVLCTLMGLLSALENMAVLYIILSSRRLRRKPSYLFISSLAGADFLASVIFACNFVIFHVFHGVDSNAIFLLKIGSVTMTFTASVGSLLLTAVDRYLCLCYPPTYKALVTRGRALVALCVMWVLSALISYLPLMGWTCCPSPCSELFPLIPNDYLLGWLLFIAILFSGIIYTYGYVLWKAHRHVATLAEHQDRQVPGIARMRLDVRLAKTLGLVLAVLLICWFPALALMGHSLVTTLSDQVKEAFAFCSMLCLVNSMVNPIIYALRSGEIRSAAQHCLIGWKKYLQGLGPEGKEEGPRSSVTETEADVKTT

As to `Cc1ccc2c(c1)oc1c(C(=O)NC3CCCCC3)nn(-c3ccc(Cl)cc3Cl)c12`, in [1], the Intrinsic activity was 196%. Further, in experiment [2], the Ratio Ki was determined as 79.9. Moreover, the Intrinsic activity entry in experiment [3] is “inactive”.

For `Cc1ccc2c(c1)Cc1c(C(=O)NN3CCCCC3)nn(-c3ccc(Cl)cc3Cl)c1-2`, in experiment [4], the Ratio Ki was 9810.

For the compound `Cc1ccc2c(c1)oc1c(C(=O)NN3CCCCC3)nn(-c3ccc(Cl)cc3Cl)c12`, in experiment [1], the Intrinsic activity amounted to 205%. Besides, the Ratio Ki in [2] came to 139. Also, in [3], the Intrinsic activity result was “inactive”.

In the case of `Cc1ccc2c(c1)oc1c(C(=O)NC34CC5CC(CC(C5)C3)C4)nn(-c3ccc(Cl)cc3Cl)c12`, in experiment [5], the Intrinsic activity was determined as 175%. Moreover, in experiment [2], the Ratio Ki was determined as 13. Also, the Intrinsic activity result in experiment [6] is “inactive”.

As for `Cc1ccc2c(c1)oc1c(C(=O)NN3CCCC3)nn(-c3ccc(Cl)cc3Cl)c12`, the Intrinsic activity in experiment [5] was 185%. Besides, in experiment [2], the Ratio Ki is 92.3. Also, the Intrinsic activity result in experiment [6] was “inactive”.

For `Cc1c(C(=O)c2cccc3ccccc23)c2cccc3c2n1[C@H](CN1CCOCC1)CO3`, in experiment [5], the Intrinsic activity was determined as 190%.

`Cc1ccc2c(c1)oc1c(C(=O)N[C@@H]3C[C@H](C)CC[C@H]3C(C)C)nn(-c3ccc(Cl)cc3Cl)c12`: the Ki in [7] turned out to be 38.2 nM; in [10], 2.3 nM. Also, the Intrinsic activity in experiment [8] turned out to be 193%. Besides, the Intrinsic activity result in [9] is “inactive”. For the same compound, in experiment [2], the Ratio Ki came to 16.6.

Regarding `Cc1ccc2c(c1)oc1c(C(=O)NN3CCOCC3)nn(-c3ccc(Cl)cc3Cl)c12`, the Intrinsic activity in [5] amounted to 178%. Also, the Ratio Ki in [2] is 108. The Intrinsic activity result in experiment [6] is “inactive”.

Consider `Cc1ccc2c(c1)oc1c(C(=O)NC3C4CC5CC(C4)CC3C5)nn(-c3ccc(Cl)cc3Cl)c12` (stereo not given), for which the Intrinsic activity in experiment [1] was found to be 187%. Also, the Ratio Ki in experiment [2] is 30.7. In addition, the Intrinsic activity result in experiment [3] is “inactive”.

With `Cc1ccc2c(c1)oc1c(C(=O)N[C@H]3CC4CC[C@]3(C)C4(C)C)nn(-c3ccc(Cl)cc3Cl)c12`, the Intrinsic activity in experiment [11] came to 189%. Further, the Ki in experiment [7] came out at 469 nM; in [10], 3.5 nM. Besides, the Intrinsic activity entry in experiment [12] is “inactive”. Besides, in [2], the Ratio Ki turned out to be 134.

Turning to `Cc1ccc2c(c1)oc1c(C(=O)N[C@H]3C4(C)CCC(C4)C3(C)C)nn(-c3ccc(Cl)cc3Cl)c12` (stereo not given in full), the Intrinsic activity in [11] was determined as 200%. For the same compound, the Ki in experiment [7] amounted to 257 nM; in experiment [10], 2.5 nM. The Intrinsic activity entry in [12] was “inactive”. Further, the Ratio Ki in [2] is 103.

`Cc1ccc2c(c1)oc1c(C(=O)N[C@@H]3CC4CC([C@H]3C)C4(C)C)nn(-c3ccc(Cl)cc3Cl)c12` (stereo not given in full): the Ki in experiment [7] worked out at 2400 nM; in [10], 3.7 nM. The Intrinsic activity in [8] was 205%. The Intrinsic activity entry in experiment [9] was “inactive”. Also, the Ratio Ki in [2] turned out to be 648.

A word on the Ki: it is the dissociation constant of the complex between target and ligand, obtained from inhibition or displacement. A higher Ki goes with a looser hold on the target.

Source of the values: ChEMBL document CHEMBL3286155, “Tricyclic pyrazoles. Part 6. Benzofuro[3,2-c]pyrazole: a versatile architecture for CB2 selective ligands” (Eur J Med Chem, 2014).
